Source: PubChem
MrgX1 ag – agonists of human MrgX1 receptor, primary screen, HEK293 cells, Fluo-4 calcium flux. Fluo-4 calcium fluorescence, agonist mode; stronger effect = higher value. B-score at 10 µM. 310,000 tested, 0.44% active. AID 588627, 2011;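 active means calcium response B-score plate-corrected fluorescence ratio at least 3 library SD, with starting fluorescence B-score inside 5 SD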
Target sequence (Q96LB2 whole entry, looked up): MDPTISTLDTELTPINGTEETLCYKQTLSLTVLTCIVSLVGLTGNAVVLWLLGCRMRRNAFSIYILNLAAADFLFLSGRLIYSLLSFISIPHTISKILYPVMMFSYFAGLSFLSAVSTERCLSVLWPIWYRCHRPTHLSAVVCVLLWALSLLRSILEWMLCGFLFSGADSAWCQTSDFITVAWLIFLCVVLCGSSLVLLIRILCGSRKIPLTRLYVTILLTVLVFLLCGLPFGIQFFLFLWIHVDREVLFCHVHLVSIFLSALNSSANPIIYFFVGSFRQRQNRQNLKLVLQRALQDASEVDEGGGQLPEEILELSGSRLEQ
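Test system: Stable human MrgX1 HEK293 cell line | Schedule: Overnight plating before 1 h dye loading | Read-out basis: Baseline-normalised fluorescence change ratio, B-scored | Detection: Kinetic calcium dye fluorescence, Fluo-4 NW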
MrgX1 allo act – positive allosteric modulators of MrgX1, primary screen, HEK293 cells, Fluo-4 calcium flux. FDSS; stronger effect = higher value. B-score at 10 µM. 310,000 tested, 0.63% active. AID 588675, 2011;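 active means plate-corrected calcium response at least 3 library SD above typical, normal starting fluorescence, not activating the receptor alone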;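 further: compound read alongside a low EC10 to EC30 dose of BAM8-22 agonist; peak minus trough fluorescence over baseline measured at the second addition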
MrgX1 antagonist – antagonists of human MrgX1 receptor, primary screen, HEK293 cells, Fluo-4 calcium flux; Mas-related G-protein coupled receptor member X1 (Homo sapiens), Q96LB2; BAM8-22 antagonism; stronger effect = lower value; B-score at 10 µM; 310,000 tested, 1.3% active; AID 588676, 2011;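 active means calcium-response B-score plate-corrected more than 3 library SD below zero, starting fluorescence within 5 deviations, no agonist response on first addition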;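 further: peak minus trough fluorescence over baseline after final BAM8-22 challenge near maximal dose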
RGS4 pot – RGS4 potentiators or activators, primary screen, cell-based, HEK293 M3R inducible RGS4, calcium flux | AID 463111, 2010 | 310,000 tested, 0.92% active | carbachol calcium flux Fluo4; stronger effect = lower value | B-score at 10 µM;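 active means B-score of the integrated calcium signal more than 4 SD below the library mean, with starting fluorescence not abnormally high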;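 further: negative B-score means reduced calcium response which marks RGS4 activation or potentiation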
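Material: Inducible-RGS4 HEK293 cells carrying M3 receptor; also added: carbachol at ECmax as muscarinic agonist stimulus; incubation: compound preincubation 20 min at room temperature before agonist; signal: Fluo4-AM (2 µM) calcium-flux fluorescence, kinetic read; measure: integrated calcium ratio converted to B score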
RGS4 block – RGS4 inhibitors, primary screen, cell-based, HEK293 M3R inducible RGS4, calcium flux; Regulator of G-protein signaling 4 (Homo sapiens), P49798; Fluo-4 calcium flux; stronger effect = higher value; triggered by carbachol at its EC20; B-score at 10 µM; 310,000 tested, 0.45% active; AID 463165, 2010;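 active means B-score, a plate-corrected calcium signal, over three deviations above library mean, with baseline fluorescence within five deviations of library mean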;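 further: RGS4 expression induced by doxycycline in cells with stable M3 receptor; B-score is computed from the integrated fluorescence ratio over baseline after carbachol; higher B-score means a larger calcium signal and so more RGS4 inhibition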
Target sequence (P49798 whole entry, looked up): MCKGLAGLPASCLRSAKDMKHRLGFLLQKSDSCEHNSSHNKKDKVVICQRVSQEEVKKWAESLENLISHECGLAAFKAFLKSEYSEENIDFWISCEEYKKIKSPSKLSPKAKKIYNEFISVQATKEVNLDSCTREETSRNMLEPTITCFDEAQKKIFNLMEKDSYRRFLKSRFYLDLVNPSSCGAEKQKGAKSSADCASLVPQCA
MrgX1 ant reconf – MrgX1 receptor antagonists, duplicate retest, confirmation, HEK293 cells, Fluo-4 calcium flux. AID 602420, 2012. remaining BAM8-22 calcium response % of control (stronger effect = lower value), % at 10 µM. 2,300 tested, 19% active. BAM8-22 calcium flux; stronger effect = lower value. shares compounds with MrgX1 antagonist;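 active means remaining agonist calcium response no higher than 100% minus 3 SD of agonist-only control wells, with starting fluorescence near control levels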;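 further: agonist BAM8-22 given at a near maximal EC90 to ECmax level; peak minus minimum fluorescence divided by baseline after agonist addition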
HEK293 Ca flux – nonspecific calcium signal in parental HEK293, confirmation, counter-screen for MrgX1 antagonist project, parental HEK293 cells, Fluo-4 calcium flux; shares compounds with MrgX1 antagonist; fluorescence ratio F(max-min)/F0 at 10 µM; 4,000 tested, 2% active; Fluo-4 calcium fluorescence, FDSS;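 active means duplicate-averaged calcium fluorescence ratio at least three times the standard deviation of buffer wells, a nonspecific response in parental cells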
HEK293 Ca counter – calcium response in parental HEK293 cells, primary screen, counter-screen for MrgX1 allosteric activator project, cell-based, Fluo-4 calcium flux, duplicate; shares compounds with MrgX1 antagonist; fluorescence ratio F(max-min)/F0 at 10 µM; Fluo-4 fluorescence ratio; stronger effect = higher value; 4,000 tested, 0.4% active;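 active means calcium fluorescence ratio, averaged over duplicates, at least 3 SD of the buffer-well ratio, meaning a nonspecific response in receptor-free cells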;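 further: untransfected parental HEK293 lacking MrgX1 used as counterscreen for MrgX1 allosteric activators; fluorescence change taken during the second addition on a kinetic imager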
HEK293 Ca cntr2 – calcium response in parental HEK293 cells, primary screen, counter-screen for MrgX1 agonist project, cell-based, Fluo-4 calcium flux, duplicate, agonist mode. fluorescence ratio F(max-min)/F0 at 10 µM. Fluo-4 calcium fluorescence (FDSS); stronger effect = higher value. shares compounds with MrgX1 antagonist. 4,000 tested, 8.7% active;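 active means calcium fluorescence ratio at least three times the spread of buffer wells, meaning a non-specific response in parental cells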
Active calls of the source: *; i = inactive; x = no result given. Sampled rows, rich in hits. Any-hit rate of the full collection: about 3.5%.

SMILES	MrgX1 ag	MrgX1 allo act	MrgX1 antagonist	RGS4 pot	RGS4 block	MrgX1 ant reconf	HEK293 Ca flux	HEK293 Ca counter	HEK293 Ca cntr2
CCc1ccc(N2CC(C(=O)Nc3nccs3)CC2=O)cc1 (stereo not given)	i	i	-5*	i	i	i	i	i	i
CCCCC1=CC2=C(c3ccco3)C(=O)C(C)(OC(=O)c3ccc(OC)cc3)C(=O)C2=CN1Cc1ccc2c(c1)OCO2 (stereo not given)	i	i	i	i	i	x	x	x	x
CC1CN(S(=O)(=O)c2cccc(C(=O)OC(C)C(=O)NC3CCCCC3C)c2)CC(C)O1 (stereo not given)	i	i	i	i	i	x	x	x	x
CC(Cc1ccco1)NC(=O)c1ccc(C(F)(F)F)cc1 (stereo not given)	i	i	i	i	i	x	x	x	x
O=C1COc2ccc(S(=O)(=O)NCCc3ccccc3)cc2N1	i	i	i	i	i	x	x	x	x
Clc1ccc(CNC2CCCC2)c(Cl)c1	i	i	i	i	i	x	x	x	x
O=C(Cc1c(O)c2ccccc2[nH]c1=O)NC1CCCCCCC1	i	i	-8.43*	i	i	i	i	i	i
CC(C)N(CC#CCC(O)(c1ccccc1)c1ccccc1)C(C)C	i	i	i	i	i	x	x	x	x
CS(=O)(=O)N(CC(=O)NCc1ccccc1Cl)c1cccc([N+](=O)[O-])c1	i	i	i	i	i	x	x	x	x
O=C(/C(=C(\O)c1ccccc1)c1ncc[nH]1)c1ccccc1	i	i	-9.7*	i	i	i	i	i	i
O=[N+]([O-])c1cccc(-c2n[nH]c(=S)n2Cc2ccccc2)c1	i	i	-17.2*	i	i	i	i	i	i
O=C1/C(=C\c2cc(Cl)c(O)c(Cl)c2)SC(=S)N1Cc1ccccc1	i	i	i	i	i	x	x	x	x
Cc1c(N2C(=O)CSC2c2ccc([N+](=O)[O-])cc2)c(=O)n(-c2ccccc2)n1C (stereo not given)	i	i	i	i	i	x	x	x	x
O=C(NCSC1=NCCS1)c1ccccc1	i	i	-5.33*	i	i	i	i	i	i
O=C(NCCc1ccccc1)Nc1cccc(Cl)c1	i	i	-7.01*	i	i	i	i	i	i
Cc1ccc(S(=O)(=O)N(C)C)cc1NC(=O)Cn1c(CN2CCOCC2)nc2ccccc2c1=O	i	i	-4.95*	i	i	i	i	i	i
CC(C)(Cc1cc(CC(C)(C)C(=O)O)cc(C(C)(C)C)c1)C(=O)O	i	i	-7.55*	i	i	i	i	i	i
CS(=O)(=O)N1N=C(c2ccccc2)CC1c1ccc2c(c1)OCO2 (stereo not given)	i	i	i	i	i	x	x	x	x
NNC(=O)c1ccc(CSc2nc3ccccc3s2)cc1	i	i	i	i	i	x	x	x	x
O=C(O)Cn1cc(C(=O)c2ccco2)c2ccccc21	i	i	-7.94*	i	i	i	i	i	i
CCCCn1c(N)c(N(CC)C(=O)c2cc(CC)c(C)s2)c(=O)[nH]c1=O	i	i	i	i	i	x	x	x	x
CN(C(=O)COC(=O)c1ccccc1Cc1ccccc1)C1CCS(=O)(=O)C1 (stereo not given)	i	i	i	i	i	x	x	x	x
COC(=O)C1=C(N)Oc2cc(C)n(Cc3cccnc3)c(=O)c2C1c1cccc(OC)c1OC (stereo not given)	i	i	-13.1*	i	i	i	i	i	i
COc1ccc(CCNc2ncnc3c2oc2ccccc23)cc1OC	i	i	-4.63*	i	i	42.9%*	i	i	i
O=C(Nc1ccc(OC(F)(F)F)cc1)Oc1ccccc1N1CCCCC1	i	i	-5.41*	i	i	i	i	i	i
SMILES	MrgX1 ag	MrgX1 allo act	MrgX1 antagonist	RGS4 pot	RGS4 block	MrgX1 ant reconf	HEK293 Ca flux	HEK293 Ca counter	HEK293 Ca cntr2
CCOc1ccccc1C(=O)NC(C)c1ccc2c(c1)OCO2 (stereo not given)	i	i	-5.29*	i	i	i	i	i	i
C#CCOCCOCCOCCNc1nc(N2CCN(C(=O)[C@H](Cc3cc4ccccc4[nH]3)n3cc([C@@H](N)C(C)CC)nn3)CC2)nc(N2CCN(C(=O)[C@H](Cc3cc4ccccc4[nH]3)n3cc([C@@H](N)CC(C)C)nn3)CC2)n1 (stereo not given in full)	i	i	i	i	i	x	x	x	x
Cc1nnnn1-c1ccc(CC(=O)O)cc1	i	i	-7.12*	i	i	i	i	i	i
O=C(Nc1ccc2[nH]ccc2c1)c1ccccc1	i	i	-7.85*	i	i	83.8%*	i	i	i
CCCCn1c(/N=C/c2ccc(N(C)C)cc2)nc2ccccc21	i	i	i	i	i	x	x	x	x
Cc1cccc(-n2ccnc2SCC(=O)Nc2nnc(C)s2)c1	i	i	-7.72*	i	i	i	i	i	i
Cc1ccc(-n2ncc(Cl)c2C(=O)NC2CC2)cc1	i	i	i	i	i	x	x	x	x
N#Cc1cc2c(nc1SCc1ccc(Cl)nc1)CCCCC2	i	i	i	i	i	x	x	x	x
CN1CC(c2ccccc2)Oc2ccccc2C1=S (stereo not given)	i	i	i	i	i	x	x	x	x
CN(Cc1cccs1)C(=O)C1CC(=O)N(Cc2ccccc2)C1 (stereo not given)	i	i	i	i	i	x	x	x	x
Cc1nnc(NC(=O)CSc2ccc(-c3cccnc3)nn2)s1	i	i	-5.64*	i	i	i	i	i	i
